We go through seven compounds from ChEMBL document CHEMBL1143217, “Bioisosteric replacement of dihydropyrazole of 4S-(-)-3-(4-chlorophenyl)-N-methyl-N'-[(4-chlorophenyl)-sulfonyl]-4-phenyl-4,5-dihydro-1H-pyrazole-1-caboxamidine (SLV-319) a potent CB1 receptor antagonist by imidazole and oxazole” (2008).

Broadly, the inhibition in vivo is the relative decrease from the control value, in per cent. A higher inhibition in vivo goes with strong suppression.

Test [1] relates to Rattus norvegicus. Briefly: Inhibition of 5% sucrose solution intake in Zucker fa/fa rat at 10 mg/kg, po on day 7 after 1 hr. It is filed as functional. The method, boiled down: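 Female Zucker fa/fa rats (10–12 weeks, 300–350 g) were trained on six consecutive days, without food or water during sessions. On day 7 they were randomized (n = 6/group) and dosed orally at 10 mg/kg in 0.5% CMC-Na/water (2 mL/kg). One hour later they had 5% sucrose for 4 h. Intake (g) and % inhibition vs control; mean ± SEM; one-way ANOVA with Dunnett's test.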

Test [2] deals with Cannabinoid receptor 1 (Homo sapiens) (UniProt P21554). Briefly: Antagonist activity at human CB1 receptor expressed in CHO cells assessed as forskolin-induced cAMP accumulation per ug of protein at 10 uM in presence of WIN-55212-2. It counts as functional, cell-based. In outline: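 CHO-K1 cells stably expressing human CB1 were kept in HAM's F12 with 10% heat-inactivated dialyzed FBS and 0.8 mg/mL G-418. Cells were seeded at 50,000/well, grown 16–18 h, then preincubated 30 min at 37 °C with 0.25% fatty-acid-free BSA, IBMX 0.1 mM and RO20-1724 0.1 mM. Drugs were added for 5 min, then forskolin (10, final) for 20 min. Cells were lysed in 0.1 N HCl/0.1% Triton for cAMP ELISA. Mean ± SD, duplicate, ≥3 experiments.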

Counter-ions that a name gives are not always drawn.

Sequence of Cannabinoid receptor 1 (Homo sapiens) (P21554 whole entry): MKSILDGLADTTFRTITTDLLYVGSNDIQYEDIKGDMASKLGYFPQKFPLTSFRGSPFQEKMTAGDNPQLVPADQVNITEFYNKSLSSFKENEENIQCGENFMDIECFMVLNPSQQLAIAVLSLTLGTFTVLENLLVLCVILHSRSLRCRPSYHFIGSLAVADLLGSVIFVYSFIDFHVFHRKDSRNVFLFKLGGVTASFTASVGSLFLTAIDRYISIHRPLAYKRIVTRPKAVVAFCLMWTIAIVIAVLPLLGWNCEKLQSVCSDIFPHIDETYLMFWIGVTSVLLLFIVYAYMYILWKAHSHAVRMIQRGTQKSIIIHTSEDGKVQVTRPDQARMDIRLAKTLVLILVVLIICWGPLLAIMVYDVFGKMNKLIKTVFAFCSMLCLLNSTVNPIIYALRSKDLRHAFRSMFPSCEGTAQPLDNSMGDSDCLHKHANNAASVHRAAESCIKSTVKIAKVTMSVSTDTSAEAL

For `Cc1c(C(=O)NN2CCCCC2)nn(-c2ccc(Cl)cc2Cl)c1-c1ccc(Cl)cc1` [RIMONABANT HYDROCHLORIDE], at 10 mg/kg the inhibition in vivo in test [1] was 36.1%. `CN/C(=N/S(=O)(=O)c1ccc(Cl)cc1)c1nc(-c2ccccc2)c(-c2ccc(Cl)cc2)o1` registered an inhibition in vivo at 10 mg/kg in test [1] of 4.3%. In addition, the Activity in test [2] worked out at 0.6 pmol. Taken in the same sequence, the figures for `CN/C(=N/S(=O)(=O)c1ccc(Cl)cc1)C1CN(c2ccc(Cl)cc2)C(c2ccccc2)=N1` (configuration not stated) were 2.2% and 0.94 pmol.

`CN/C(=N/S(=O)(=O)c1ccc(Cl)cc1)C1CN(c2ccccc2)C(c2ccc(Cl)cc2)=N1` (configuration not stated): the inhibition in vivo at 10 mg/kg in test [1] was 14.4%. Besides, the Activity in test [2] was 1.22 pmol. Taken in the same sequence, the figures for `CN/C(=N/S(=O)(=O)c1ccc(Cl)cc1)c1nc(-c2ccc(Cl)cc2)c(-c2ccccc2)o1` were 0.6% and 1.3 pmol. Turning to `CN/C(=N/S(=O)(=O)c1ccc(Cl)cc1)c1cn(-c2ccc(Cl)cc2)c(-c2ccccc2)n1`, in test [1], 10 mg/kg produced 6.7% inhibition in vivo. Besides, the Activity in test [2] is 0.55 pmol.

Regarding `CN/C(=N\S(=O)(=O)c1ccc(Cl)cc1)N1C[C@H](c2ccccc2)C(c2ccc(Cl)cc2)=N1` [IBIPINABANT], the inhibition in vivo at 10 mg/kg in test [1] came to 37.6%.
